How the values were obtained:
[1] = Inhibition of MAGL mediated [14C]2-arachidonoyl glycerol hydrolysis in african green monkey COS cells; assay type: cell-based; details: Chlorocebus aethiops
Summary of the method: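 The 10,000 g cytosolic fraction of COS cells overexpressing DAGLα was used as the MAGL source. It was incubated with radiolabelled synthetic 2-arachidonoylglycerol (1.0 mCi/mmol) in 50 mM Tris-HCl, pH 7.0, at 37 °C for 20 min. Lipids were then extracted with 2 volumes of chloroform/methanol 2:1 and lyophilized.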

[2] = biological target: T1, Fatty-acid amide hydrolase 1 (Rattus norvegicus, UniProt P97612); assay: Inhibition of FAAH mediated [14C]anandamide hydrolysis in rat brain after 30 mins; assay type: tissue-based
T1 sequence (P97612 whole entry): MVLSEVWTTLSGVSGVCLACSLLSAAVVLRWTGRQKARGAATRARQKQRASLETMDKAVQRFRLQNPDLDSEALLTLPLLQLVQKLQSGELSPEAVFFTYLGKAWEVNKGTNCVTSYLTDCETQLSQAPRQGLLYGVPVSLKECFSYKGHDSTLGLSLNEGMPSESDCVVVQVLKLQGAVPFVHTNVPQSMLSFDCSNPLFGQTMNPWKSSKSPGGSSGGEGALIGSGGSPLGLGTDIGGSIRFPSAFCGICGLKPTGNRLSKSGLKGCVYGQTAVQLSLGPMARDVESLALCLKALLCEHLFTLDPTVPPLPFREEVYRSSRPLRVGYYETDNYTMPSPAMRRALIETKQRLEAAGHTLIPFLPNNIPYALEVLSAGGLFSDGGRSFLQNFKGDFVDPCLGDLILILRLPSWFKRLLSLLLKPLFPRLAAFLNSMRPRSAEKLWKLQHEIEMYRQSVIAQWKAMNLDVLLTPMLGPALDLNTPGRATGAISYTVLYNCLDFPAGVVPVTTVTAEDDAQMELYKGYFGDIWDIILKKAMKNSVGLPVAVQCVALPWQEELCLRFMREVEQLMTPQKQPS
Summary of the method: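 Rat brain membranes incubated with test compounds and [14C]anandamide in 50 mM Tris-HCl, pH 9, for 30 min at 37 °C. After extraction with 2 volumes CHCl3/MeOH 2:1, [14C]ethanolamine in the aqueous phase was scintillation-counted. IC50 was taken as the concentration giving 50% inhibition of hydrolysis.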

RBL-2H3 [3] = assay: Inhibition of [14C]anandamide uptake in rat RBL-2H3 cells preincubated 10 mins before addition of [14C]anandamide; assay type: functional, cell-based; parameters: inhibition (INH): concentration or dose not given beside the values; details: for IC50: Rattus norvegicus, RBL-2H3
Summary of the method: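 Intact RBL-2H3 cells were pre-exposed to inhibitor at varying concentrations for 10 min, then given [14C]anandamide (10,000 cpm) for 90 s at 37 °C. Uptake was taken as the residual label in the medium after CHCl3/CH3OH 2:1 extraction, read by scintillation counting of the organic phase. Non-specific binding was defined with excess unlabelled anandamide. IC50 was calculated from the inhibition data.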

[4] = biological target: T2, Diacylglycerol lipase-alpha (Homo sapiens, UniProt Q9Y4D2); assay: Inhibition of human recombinant DAGLalpha mediated sn-1-[14C]oleoyl-2-arachidonoyl-glycerol hydrolysis to 2-AG overexpressed in COS cells after 20 mins; assay type: cell-based
T2 sequence (Q9Y4D2 whole entry): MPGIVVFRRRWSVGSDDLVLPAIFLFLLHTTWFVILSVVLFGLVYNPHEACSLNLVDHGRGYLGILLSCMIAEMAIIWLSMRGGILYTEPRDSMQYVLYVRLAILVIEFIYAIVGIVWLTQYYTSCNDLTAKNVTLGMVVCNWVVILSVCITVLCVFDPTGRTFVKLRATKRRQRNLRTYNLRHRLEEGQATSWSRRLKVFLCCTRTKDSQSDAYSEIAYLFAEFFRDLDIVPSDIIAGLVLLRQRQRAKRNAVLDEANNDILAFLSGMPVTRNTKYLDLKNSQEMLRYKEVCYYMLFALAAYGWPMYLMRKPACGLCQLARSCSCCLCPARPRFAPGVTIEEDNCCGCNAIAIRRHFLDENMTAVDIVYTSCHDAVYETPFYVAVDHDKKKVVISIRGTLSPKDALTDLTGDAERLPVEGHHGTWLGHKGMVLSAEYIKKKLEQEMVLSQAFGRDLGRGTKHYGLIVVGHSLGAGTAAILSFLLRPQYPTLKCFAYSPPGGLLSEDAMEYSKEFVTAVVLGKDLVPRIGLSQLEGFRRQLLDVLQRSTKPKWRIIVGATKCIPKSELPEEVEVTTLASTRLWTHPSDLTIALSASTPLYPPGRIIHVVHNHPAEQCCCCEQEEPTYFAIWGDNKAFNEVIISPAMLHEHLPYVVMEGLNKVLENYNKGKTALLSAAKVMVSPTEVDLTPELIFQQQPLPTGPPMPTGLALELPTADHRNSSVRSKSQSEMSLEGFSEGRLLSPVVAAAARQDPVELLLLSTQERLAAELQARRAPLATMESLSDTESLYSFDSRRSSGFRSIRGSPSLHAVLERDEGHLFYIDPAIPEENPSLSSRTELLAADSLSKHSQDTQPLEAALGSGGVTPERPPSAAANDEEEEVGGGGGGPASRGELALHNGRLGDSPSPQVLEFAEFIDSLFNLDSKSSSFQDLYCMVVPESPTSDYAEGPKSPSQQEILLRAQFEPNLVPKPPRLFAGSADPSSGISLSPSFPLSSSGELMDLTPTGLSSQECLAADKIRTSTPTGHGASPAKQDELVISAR
Summary of the method: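 COS cells overexpressing DAGLα were harvested in Tris-HCl pH 7, Dounce-homogenized and spun at 800 g then 10 000 g at 4 °C. The 10 000 g membrane fraction was incubated with sn-1-[14C]oleoyl-2-arachidonoyl-glycerol in 50 mM Tris-HCl with 1 mM CaCl2, pH 7.0, for 20 min at 37 °C. Lipids were extracted with CHCl3/MeOH 2:1 and separated by silica TLC (CHCl3/MeOH/NH4OH 85/15/1). [14C]Oleic acid bands were β-counted.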

Monocyte = assay: Inhibition of anandamide uptake in human monocytes; assay type: functional, cell-based
[5] = biological target: T3, Fatty-acid amide hydrolase 1 (Rattus norvegicus) (UniProt P97612); assay: Inhibition of FAAH mediated [14C]anandamide hydrolysis in rat RBL-2H3 cells at 1 uM after 30 mins
T3 sequence (whole entry): T1 sequence (P97612 whole entry)

RBL-2H3 [6] = assay: Inhibition of [14C]anandamide uptake in rat RBL-2H3 cells at 0.1 uM preincubated 10 mins before addition of [14C]anandamide; assay type: functional
Summary of the method: (§1)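 RBL-2H3 cells were given inhibitor at 0.1 or 1 µM for 10 min, then [14C]anandamide (10,000 cpm) for 90 s at 37 °C. Uptake was read as residual medium label in the organic extract, and [14C]ethanolamine was counted in the aqueous phase in the same experiment. Results are % inhibition of uptake, N=4.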

[7] = biological target: T3, Fatty-acid amide hydrolase 1 (Rattus norvegicus); assay: Inhibition of FAAH mediated [14C]anandamide hydrolysis in rat RBL-2H3 cells at 0.1 uM after 30 mins
RBL-2H3 [8] = assay: Inhibition of [14C]anandamide uptake in rat RBL-2H3 cells at 1 uM preincubated 10 mins before addition of [14C]anandamide; assay type: functional; summary of the method: as §1

| SMILES | IC50 [1] [µM] | IC50 [2] [µM] | inhibition (INH) (RBL-2H3 [3]) [%] | IC50 (RBL-2H3 [3]) [µM] | IC50 [4] [µM] | IC50 (Monocyte) [µM] | inhibition [5] [%] | inhibition at 0.1 µM (RBL-2H3 [6]) [%] | inhibition [7] [%] | inhibition at 1 µM (RBL-2H3 [8]) [%] |
| --- | --- | --- | --- | --- | --- | --- | --- | --- | --- | --- |
| CN(C)C(=O)n1nnnc1CCCc1ccccc1 | 10 | 0.0027 | 18 | > 10 | 10 | – | – | – | – | – |
| CN(C)C(=O)n1nnc(CNC(=O)c2ccc(-c3ccccc3)cc2)n1 | > 10 | 0.006 | – | 0.985 | > 10 | – | – | – | – | – |
| CN(C)C(=O)n1nnnc1CCc1ccccc1 | 10 | 0.0054 | 15.8 | > 10 | 10 | – | – | – | – | – |
| CN(C)C(=O)n1nnc(CNC(=O)CCCCCCc2ccccc2)n1 | > 10 | 0.0021 | 30 | > 10 | 10 | – | – | – | – | – |
| CN(C)C(=O)n1nnc(CNC(=O)c2ccc(N=[N+]=[N-])c(I)c2)n1 | > 10 | 0.025 | 9 | > 1 | 4.4 | – | – | – | – | – |
| CN(C)C(=O)n1nnc(CCCc2ccccc2)n1 | 0.11 | 0.0032 | 16 | > 10 | 0.5 | – | – | – | – | – |
| CN(C)C(=O)n1nnc(CCc2ccccc2)n1 | 0.48 | 0.0035 | 10.9 | > 10 | 0.6 | – | – | – | – | – |
| CN(C)C(=O)n1nnc(CNC(=O)c2cccc(-c3ccccc3)c2)n1 | 10 | 0.023 | 23 | > 10 | > 10 | – | – | – | – | – |
| CN(C)C(=O)n1nnnc1CNC(=O)CCCCCCc1ccccc1 | 0.02 | 0.0037 | – | 0.851 | 0.2 | – | – | – | – | – |
| CN(C)C(=O)n1nnnc1CNC(=O)c1ccc(N=[N+]=[N-])c(I)c1 | 0.35 | 0.023 | 32.4 | > 1 | 0.13 | – | – | – | – | – |
| CN(C)C(=O)n1nnnc1CNC(=O)c1cccc(-c2ccccc2)c1 | 0.85 | 0.032 | – | 0.09 | 0.34 | – | – | – | – | – |
| CN(C)C(=O)n1nnnc1CNC(=O)CCCCCCCc1ccccc1 | 0.04 | 0.01 | 37.5 | > 10 | 0.57 | – | – | – | – | – |
| CN(C)C(=O)n1nnc(Cc2ccc(-c3ccccc3)cc2)n1 | 0.02 | 0.033 | – | 0.998 | 0.51 | – | – | – | – | – |
| C=CCOc1ccc(CN(C/C=C/c2ccccc2)CCCC)cc1 | – | – | – | – | – | 0.09 | – | – | – | – |
| CN(C)C(=O)n1nnnc1Cc1ccc(-c2ccccc2)cc1 | 8.1 | 0.0021 | – | 0.015 | > 10 | – | 36.7 | 66.5 | 41.1 | 74.2 |
| CN(C)C(=O)n1nnc(CNC(=O)CCCCCCCc2ccccc2)n1 | 10 | 0.0032 | 18.8 | > 10 | 10 | – | – | – | – | – |

Source: ChEMBL document CHEMBL1157211, “Carbamoyl tetrazoles as inhibitors of endocannabinoid inactivation: a critical revisitation” (Eur J Med Chem, 2008)
